Test results as given in ChEMBL document CHEMBL3407462, “Further insights into the SAR of α-substituted cyclopropylamine derivatives as inhibitors of histone demethylase KDM1A” (Eur J Med Chem, 2015).
Activity calls are given as the source filed them. The calls are words filed in the database; no cut-off is given here.

biological target: LSD1/CoREST complex (Homo sapiens) (UniProt O60341+Q9UKL0); experiment: Inhibition of human recombinant KDM1A/CoREST complex expressed in Escherichia coli using mono-methylated H3-K4 peptide containing 21 amino acids as substrate up to 100 uM preincubated for 15 mins followed by substrate addition measured for 12 mins by fluorescence assay
Method in brief: (§1)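 KDM1A/CoREST co-purified from E. coli as separate proteins; 20 nM complex preincubated 15 min at RT with inhibitor, 50 µM Amplex UltraRed and 0.023 µM HRP in 50 mM Tris-HCl pH 8.0, 0.05 mg/ml BSA. Reaction started with 4.5 µM H3K4me1 21-mer peptide. H2O2 release read by fluorescence (ex 510/em 595 nm) for 12 min, aerobic. Tested twice in duplicate; IC50 reported.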

Chain of LSD1/CoREST complex (Homo sapiens) (Q9UKL0 whole entry, looked up, other chains not shown): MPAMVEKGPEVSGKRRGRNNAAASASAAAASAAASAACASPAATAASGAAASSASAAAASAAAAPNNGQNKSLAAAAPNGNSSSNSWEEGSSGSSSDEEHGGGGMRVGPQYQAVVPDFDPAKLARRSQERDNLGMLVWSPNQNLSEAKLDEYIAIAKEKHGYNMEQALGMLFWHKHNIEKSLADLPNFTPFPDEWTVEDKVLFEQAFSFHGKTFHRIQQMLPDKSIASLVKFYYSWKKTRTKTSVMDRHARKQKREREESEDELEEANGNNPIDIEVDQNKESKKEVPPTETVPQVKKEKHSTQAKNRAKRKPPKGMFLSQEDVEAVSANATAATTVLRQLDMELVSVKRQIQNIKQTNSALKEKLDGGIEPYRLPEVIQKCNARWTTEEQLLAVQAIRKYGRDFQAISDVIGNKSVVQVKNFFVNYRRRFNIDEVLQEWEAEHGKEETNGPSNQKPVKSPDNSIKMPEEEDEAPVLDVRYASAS

| inhibition | Structure (SMILES) |
| --- | --- |
| inactive | O=C1COC[C@]2(C[C@H]2c2ccccc2)N1 |
| inactive | O=C1NCCN[C@]12C[C@@H]2c1ccccc1 |

biological target: LSD1/CoREST complex (Homo sapiens, UniProt O60341); experiment: Inhibition of human recombinant KDM1A/CoREST complex expressed in Escherichia coli using mono-methylated H3-K4 peptide containing 21 amino acids as substrate preincubated for 15 mins followed by substrate addition measured for 12 mins by fluorescence assay; method in brief: as §1

| Structure (SMILES) | IC50 |
| --- | --- |
| CC[C@]1(N)C[C@@H]1c1ccccc1Br (mixture of isomers) | 350 nM |
| CC[C@]1(N)C[C@@H]1c1ccc(F)cc1 (mixture of isomers) | 1020 nM |
| CC[C@]1(N)C[C@@H]1c1cccc(OC)c1 (mixture of isomers) | 123 nM |
| CC[C@]1(N)C[C@@H]1c1ccc(Cl)cc1 (mixture of isomers) | 178 nM |
| CC[C@]1(N)C[C@@H]1c1cccc(F)c1 (mixture of isomers) | 79 nM |
| CC[C@]1(N)C[C@@H]1c1ccc(Br)cc1 (mixture of isomers) | 121 nM |
| N[C@@]1(CCc2ccccc2)C[C@@H]1c1cccc(Br)c1 (mixture of isomers) | 94 nM |
| N[C@@]1(CCc2ccccc2)C[C@@H]1c1ccc(F)cc1 (mixture of isomers) | 173 nM |
| N[C@@]1(Cc2ccc3ccccc3c2)C[C@@H]1c1ccc(Br)cc1 (mixture of isomers) | 279 nM |
| N[C@@]1(Cc2ccccc2)C[C@@H]1c1ccc(Cl)cc1 (mixture of isomers) | 230 nM |
| N[C@@]1(Cc2ccccc2)C[C@@H]1c1ccc(F)cc1 (mixture of isomers) | 1050 nM |
| N[C@@]1(c2ccccc2)C[C@@H]1c1ccc(Cl)cc1 (mixture of isomers) | 554 nM |
| CC[C@]1(N)C[C@@H]1c1ccccc1Cl (racemic) | 258 nM |
| CC[C@]1(N)C[C@@H]1c1ccc(C(F)(F)F)cc1 (racemic) | 248 nM |
| CC[C@]1(N)C[C@@H]1c1cccc(C(F)(F)F)c1 (racemic) | 118 nM |
| CC[C@]1(N)C[C@@H]1c1cccc(Cl)c1 (racemic) | 38 nM |
| CC[C@]1(N)C[C@@H]1c1cccc(Br)c1 (racemic) | 31 nM |
| N[C@@]1(CCc2ccccc2)C[C@@H]1c1ccc(Br)cc1 (racemic) | 101 nM |
| N[C@@]1(CCc2ccccc2)C[C@@H]1c1ccc(Cl)cc1 (racemic) | 96 nM |
| N[C@@]1(Cc2ccc3ccccc3c2)C[C@@H]1c1cccc(Br)c1 (racemic) | 251 nM |
| N[C@@]1(Cc2ccc3ccccc3c2)C[C@@H]1c1cccc(Cl)c1 (racemic) | 158 nM |
| N[C@@]1(Cc2ccc3ccccc3c2)C[C@@H]1c1ccc(F)cc1 (racemic) | 642 nM |
| N[C@@]1(Cc2ccc3ccccc3c2)C[C@@H]1c1ccc(Cl)cc1 (racemic) | 263 nM |
| N[C@@]1(Cc2ccccc2)C[C@@H]1c1ccc(Br)cc1 (racemic) | 187 nM |
| N[C@@]1(c2ccccc2)C[C@@H]1c1ccc(Br)cc1 (racemic) | 47 nM |
| CC[C@]1(N)C[C@@H]1c1ccc(OC(F)(F)F)cc1 (racemic) | 1160 nM |
| CC[C@]1(N)C[C@@H]1c1ccc(Br)c(F)c1 (racemic) | 35 nM |
| CC[C@]1(N)C[C@@H]1c1ccccc1F (racemic) | 352 nM |
